A selection: hits, their analogues and other compounds. The true share with any hit is near 0.99%.
STK33 inh = inhibitors of purified STK33 kinase, primary screen, biochemical, ADP-Glo luminescence, homogeneous, cell-free; MBP phosphorylation; hit rate 0.073% among 320,000; Serine/threonine-protein kinase 33 (Homo sapiens), Q9BYT3; inhibition, % at 10 µM;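 active = inhibition at or above 25%, using the most active replicate where run in duplicate; inactive = inhibition below 25%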
GSK3 alpha inh = blockers of GSK3A enzyme activity – biochemical, luminescence, cell-free homogeneous, HTS, primary screen; Glycogen synthase kinase-3 alpha (Homo sapiens), P49840; hit rate 0.1% among 320,000; GSK-3 alpha kinase, ADP-Glo luminescence, 60 min; inhibition, % at 10 µM;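 active = more than half of replicates show inhibition above 20%; inconclusive = some but at most half of replicates above 20% inhibition; inactive = no replicate shows inhibition above 20%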;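 also: GST-tagged GSK-3 alpha with peptide substrate and 25 µM ATP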
Target sequence (P49840 whole entry, looked up): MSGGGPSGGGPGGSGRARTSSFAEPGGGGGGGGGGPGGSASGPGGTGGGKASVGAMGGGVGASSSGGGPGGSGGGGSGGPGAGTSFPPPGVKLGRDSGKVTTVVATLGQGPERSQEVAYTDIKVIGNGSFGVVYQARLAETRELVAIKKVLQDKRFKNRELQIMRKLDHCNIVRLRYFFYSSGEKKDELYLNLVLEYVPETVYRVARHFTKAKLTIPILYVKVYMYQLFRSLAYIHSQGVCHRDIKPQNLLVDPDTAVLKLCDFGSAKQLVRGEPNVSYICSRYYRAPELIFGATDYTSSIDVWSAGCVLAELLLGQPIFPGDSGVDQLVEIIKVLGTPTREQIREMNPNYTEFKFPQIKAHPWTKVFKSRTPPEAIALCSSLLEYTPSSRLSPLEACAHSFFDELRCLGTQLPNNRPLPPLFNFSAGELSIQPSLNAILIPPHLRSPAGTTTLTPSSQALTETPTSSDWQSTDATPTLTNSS
AI-2 QS mod = Vibrio harveyi AI-2 quorum sensing modulators, primary screen, JMH597 strain, luminescence/OD600 ratio | Vibrio harveyi JMH597 AI-2 luminescence/OD600 ratio, 9 h; active compounds read low; strain lacks LuxN and CqsS sensors; 0 = neutral-control median | activity change, % at 7.5 µM | hit rate 0.4% among 300,000; in the data active = activity change below about -75%, passing the limit was not always enough; inconclusive = no clear call, values can overlap the other calls;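 also: luminescence divided by OD600 gain over 9 h not by final OD600 alone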
Rce1 inhib = yeast Rce1p protease inhibitors, primary screen, biochemical, fluorescence, cell-free homogeneous. CAAX prenyl protease 2 (Saccharomyces cerevisiae (strain ATCC 204508 / S288c)), Q03530. yeast membranes, quenched prenylated peptide cleavage fluorescence. calls only. hit rate 0.27% among 290,000. AID 2563, 2010;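 active = fall in fluorescence gain of 50% or more versus controls, with final raw signal at or below 3038400; inconclusive = same 50% fall but final raw signal above 3038400; inactive = fall in fluorescence gain under 50%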
GSK3B inh = human GSK3beta kinase inhibitors, primary screen, biochemical, cell-free homogeneous, HTS; Glycogen synthase kinase-3 beta (Homo sapiens), P49841; hit rate 0.038% among 300,000; GST-GSK3beta kinase, ADP-Glo luminescence, 60 min; active compounds read low; activity score (negative = inhibition), % at 10 µM;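 active = more than half of replicate wells score below -50%, meaning over 50% inhibition versus plate controls; inconclusive = some replicates but at most half score below -50%; inactive = no replicate scores below -50%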
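test system = GST-tagged human GSK3beta kinase, cell-free | reagent = 25 µM ATP with peptide substrate | dosing = one dose of 10 µM per compound | schedule = 60 min reaction, RT | detection = luminescent ADP-Glo measurement of ADP formed | control set = DMSO neutral wells and GW8510 at 20 µM as positive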
Dyrk1A ADPGlo = rat Dyrk1A kinase inhibitors, primary screen, biochemical, single point, plate reader; Dual specificity tyrosine-phosphorylation-regulated kinase 1A (Rattus norvegicus), Q63470; ADP-Glo luminescence, NFATc1 peptide; hit rate 0.43% among 310,000; inhibition, % at 12.5 µM; in the data active = inhibition above about 50%
JMH597 growth = Vibrio harveyi growth inhibition, confirmation, counter-screen for AI-2 quorum sensing project, JMH597 strain, OD600 absorbance; AID 2726, 2010; 9 h; lacks LuxN and CqsS sensors; growth inhibition, % at 7.5 µM; shares compounds with AI-2 QS mod; hit rate 1% among 750;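 active = every replicate shows growth inhibition above 50%; inconclusive = at least half, but not all, replicates pass that cutoff; inactive = fewer than half of replicates pass it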
BB721 const-QS lum = luminescence inhibition in constitutive-on V. harveyi, confirmation, counter-screen for LuxS inhibitor project, strain BB721, luminescence readout. Vibrio harveyi BB721 luminescence, 9 h. hit rate 95% among 750. inhibition, % at 7.5 µM. shares compounds with AI-2 QS mod;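 active = inhibition above about 80% in every replicate, not just on average, limit read from the data; inconclusive = at least half of replicates past the limit, but not all; inactive = fewer than half of replicates past the limit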
BB721 growth rt = growth inhibition of V. harveyi BB721, confirmation, cytotoxicity control for AI-2 quorum sensing inhibitors, strain BB721, absorbance OD600; shares compounds with AI-2 QS mod; Vibrio harveyi BB721 growth, 9 h; growth inhibition, % at 7.5 µM; hit rate 3% among 750; AID 2728, 2010;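 active = every replicate shows growth inhibition above 50%; inconclusive = at least half but not all replicates above 50% inhibition; inactive = under half of replicates above 50% inhibition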
AI-2 QS JMH597 = Vibrio harveyi AI-2 signaling luminescence modulation – JMH597 strain, confirmation. inhibition, % at 7.5 µM. hit rate 97% among 750. shares compounds with AI-2 QS mod. Vibrio harveyi JMH597 AI-2 quorum sensing luminescence, 9 h; luxN and CqsS knockout, AI-2 only. AID 2736, 2010;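 active = every replicate shows more than 75% inhibition of signal versus neutral control wells; inconclusive = half to three quarters of replicates exceed 75% inhibition; inactive = fewer than half of replicates exceed 75% inhibition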
Hits are given with their value; 0 = inactive; ? = inconclusive; - = not tested or not shown.

SMILES	STK33 inh	GSK3 alpha inh	AI-2 QS mod	Rce1 inhib	GSK3B inh	Dyrk1A ADPGlo	JMH597 growth	BB721 const-QS lum	BB721 growth rt	AI-2 QS JMH597
Cc1ccccc1-c1nnc(SCc2ccccc2F)o1	0	0	-81	0	0	0	0	95	0	96
CCn1cc(/C=C(\NC(=O)c2ccc(OC)cc2)C(=O)N2CCOCC2)c2ccccc21	0	0	0	0	0	0	-	-	-	-
CCc1cccc(NC(=O)C2CCCN(S(=O)(=O)c3cccnc3)C2)c1 (stereo not drawn)	0	0	0	0	0	0	-	-	-	-
COc1ccc(CCc2nc(-c3ccc(-n4cccc4)cc3)no2)cc1	0	0	0	0	0	0	-	-	-	-
C[C@@H](C(=O)Nc1ccc2ccccc2c1)[C@H]1C[C@]1(C)[C@H](NC(=O)OCc1ccccc1)c1ccccc1	0	0	0	0	0	0	-	-	-	-
C=Cc1ccc(Cn2c(=O)n(C)c(=O)c3sccc32)cc1	0	0	0	0	0	0	-	-	-	-
CCc1nnc(NC(=O)c2cc(-c3ccccn3)nc3ccc(Br)cc23)s1	0	0	0	0	0	0	-	-	-	-
CCOC(=O)C1=CN(Cc2ccco2)S(=O)(=O)N(CC)C1c1ccc(C(F)(F)F)cc1 (stereo not drawn)	-	-	-	-	-	0	-	-	-	-
Cc1ccc(OCC(=O)O/N=C(\N)c2cccnc2)cc1	0	0	-84	0	0	0	0	92	0	95
N#CC(C#N)=C1c2cc(S(N)(=O)=O)ccc2-c2ccc(S(N)(=O)=O)cc21	-	-	-	-	-	0	-	-	-	-
CC(=O)c1ccc(S(=O)(=O)NCCC(=O)NC2CCN(Cc3ccccc3)CC2)cc1	0	0	-	-	-	0	-	-	-	-
CCN(CC)c1ccc(/C=N/NC(=S)NCc2ccccc2)cc1	0	0	0	0	0	0	-	-	-	-
COc1ccc(Cc2nc(-c3cccc(C)c3)no2)cc1	0	0	-80	0	0	0	0	94	0	96
N/C(=N\OC(=O)CCCOc1ccccc1)c1ccccc1	0	0	-83	0	0	0	0	92	0	93
CC1(C)CC(=O)C=C(Nc2cc(-c3ccccc3)[nH]n2)C1	0	0	-79	0	-54	0	0	90	0	94
O=C(c1ccc(NS(=O)(=O)c2ccccc2)cc1)N1CCN(c2ccccc2)CC1	0	0	-	-	-	0	-	-	-	-
COc1ccc(Cc2nc(-c3ccccn3)no2)cc1	0	0	-88	0	0	0	0	95	0	96
O=C(NCc1cccs1)C(=O)c1c[nH]c2ccccc12	0	-	-92	0	0	0	0	97	0	98
O=C(/C=C/c1cccc(F)c1)NCc1ccc2c(c1)OCO2	0	0	-88	0	0	0	0	96	0	97
O=[N+]([O-])c1ccc(S(=O)(=O)NN=Cc2ccc(Cl)c(Cl)c2)cc1	-	-	-	-	-	0	-	-	-	-
O=C1COc2ccc(S(=O)(=O)Nc3ccc4c(c3)OCO4)cc2N1	0	0	0	-	0	0	-	-	-	-
CC(C)c1nnc(NC(=O)CCN2C(=O)c3ccccc3C2=O)s1	0	0	-83	0	0	0	0	95	0	96
Cc1ccccc1-c1nnc(SCc2ccccc2)o1	0	0	-96	0	0	0	0	99	0	99
COc1cc(NC(=O)Cn2ncc(Cl)c(Cl)c2=O)c(C)cc1[N+](=O)[O-]	-	-	-80	0	0	0	0	93	0	94
Oc1ccccc1/C=N/n1c(-c2ccccc2)n[nH]c1=S	0	0	0	0	0	0	-	-	-	-
SMILES	STK33 inh	GSK3 alpha inh	AI-2 QS mod	Rce1 inhib	GSK3B inh	Dyrk1A ADPGlo	JMH597 growth	BB721 const-QS lum	BB721 growth rt	AI-2 QS JMH597
O=C(NCc1ccccc1Cl)C(=O)c1c[nH]c2ccccc12	0	0	-83	0	0	0	0	94	0	95
CC1(c2ccccc2)NC(=O)N(CC(=O)Nc2cccc(C#N)c2)C1=O (stereo not drawn)	0	0	-95	0	0	0	0	97	0	98
COc1ccc(/C=C/C(=O)c2cc(Cl)ccc2O)c(OC)c1	0	0	0	0	0	0	-	-	-	-
O=C(NNC(=O)c1ccccc1-n1cccc1)c1ccc(Cl)nc1	0	0	-	-	-	0	-	-	-	-
COc1ccc(-c2noc(CCc3ccccc3)n2)cc1	0	0	?	0	0	-	0	94	0	97
COc1ccc(S(=O)(=O)Nc2ccc(-n3cccc3)cc2)cc1	0	0	-96	0	0	0	0	94	0	99
CCCc1nnc(NC(=O)CCN2C(=O)c3ccccc3C2=O)s1	0	0	-87	0	0	0	0	94	0	96
CCC1(c2ccccc2)NC(=O)N(CC(=O)Nc2cccc(C#N)c2)C1=O (stereo not drawn)	0	0	-94	0	0	0	0	96	0	97
CCN(CC)c1ccc(C=C2C(=O)OC3(CCCCC3)OC2=O)cc1	0	0	0	0	0	0	-	-	-	-
Cc1cccc(NC(=S)NCc2ccc3c(c2)OCO3)c1	0	0	0	0	0	0	-	-	-	-
O=C(Cn1cnc([N+](=O)[O-])n1)N/N=C/c1ccccc1O	0	0	?	0	0	0	-	-	-	-
CN(C(=O)c1ccc(NC(=O)Cc2cccc(NC(=O)C3CCCN(C(=O)C4CC4)C3)c2)cc1)C1CC1 (stereo not drawn)	-	-	-	-	-	0	-	-	-	-
c1ccc(OCCCc2nc(-c3cccnc3)no2)cc1	0	0	-93	0	0	0	0	98	0	99
O=c1c2ccccc2oc2c1oc1ccccc12	-	-	-	-	-	0	-	-	-	-
O=C(CN1C(=O)c2ccccc2C1=O)Nc1ccc(-c2nc3ccccc3o2)cc1	0	0	-92	0	0	0	0	87	0	93
Cc1nc(NC(=O)c2ccccc2)sc1-c1csc(NCc2ccccc2)n1	0	0	0	0	0	0	-	-	-	-
O=C(Cn1cncn1)N/N=C/c1cc([N+](=O)[O-])ccc1O	0	0	0	0	0	0	-	-	-	-
N/C(=N\OC(=O)COc1ccc2ccccc2c1)c1cccnc1	0	0	-90	0	0	0	0	98	0	99
COc1ccc(OC)c(NC(=O)c2ccccc2SC)c1	0	0	0	0	0	0	-	-	-	-

Compound activity from PubChem BioAssay.
